Laboratory results reported in ChEMBL document CHEMBL4354873, “Rationally Designed Small-Molecule Inhibitors Targeting an Unconventional Pocket on the TLR8 Protein-Protein Interface” (J Med Chem, 2020).
Active and inactive are the calls of the source. The calls are words filed in the database; no cut-off is given here.

Tests used:
[1] = biological target: T1, Toll-like receptor 8 (Homo sapiens) (UniProt Q9NR97); assay: Inhibition of R848 binding to human TLR8 ectodomain at 50 uM by isothermal titration calorimetry
T1 sequence (whole entry): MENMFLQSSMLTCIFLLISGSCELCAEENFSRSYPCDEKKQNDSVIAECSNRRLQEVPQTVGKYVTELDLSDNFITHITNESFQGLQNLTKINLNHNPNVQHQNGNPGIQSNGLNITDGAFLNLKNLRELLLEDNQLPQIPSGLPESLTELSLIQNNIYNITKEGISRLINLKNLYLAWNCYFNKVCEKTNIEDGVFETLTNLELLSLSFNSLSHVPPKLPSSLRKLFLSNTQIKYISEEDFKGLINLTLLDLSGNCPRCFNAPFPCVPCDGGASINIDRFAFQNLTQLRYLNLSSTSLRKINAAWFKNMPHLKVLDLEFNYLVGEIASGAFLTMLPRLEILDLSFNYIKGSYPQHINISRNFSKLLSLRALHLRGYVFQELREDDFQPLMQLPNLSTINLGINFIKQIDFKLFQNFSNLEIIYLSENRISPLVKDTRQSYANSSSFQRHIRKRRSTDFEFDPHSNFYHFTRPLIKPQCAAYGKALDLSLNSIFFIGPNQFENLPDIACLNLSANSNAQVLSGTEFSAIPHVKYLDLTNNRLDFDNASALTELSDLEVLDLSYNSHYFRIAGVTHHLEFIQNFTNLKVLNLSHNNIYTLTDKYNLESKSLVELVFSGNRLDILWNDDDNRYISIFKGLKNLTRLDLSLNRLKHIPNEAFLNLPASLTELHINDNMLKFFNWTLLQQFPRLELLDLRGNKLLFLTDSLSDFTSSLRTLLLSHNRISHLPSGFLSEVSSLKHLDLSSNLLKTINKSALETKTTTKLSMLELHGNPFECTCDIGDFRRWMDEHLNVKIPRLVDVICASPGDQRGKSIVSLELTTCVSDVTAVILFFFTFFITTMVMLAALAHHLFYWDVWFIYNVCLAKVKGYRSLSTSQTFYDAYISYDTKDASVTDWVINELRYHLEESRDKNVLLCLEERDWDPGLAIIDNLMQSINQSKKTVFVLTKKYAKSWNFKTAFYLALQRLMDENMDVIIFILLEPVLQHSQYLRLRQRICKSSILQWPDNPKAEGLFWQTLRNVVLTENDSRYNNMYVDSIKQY

[2] = biological target: T1, Toll-like receptor 8 (Homo sapiens); assay: (§1) Inhibition of human TLR8 expressed in HEK-Blue cells assessed as inhibition of R848-induced NF-kappaB activation measured after 24 hrs by quanti-blue based SEAP reporter gene assay; type: cell-based
Toll-like receptor 8 = biological target: T2, Toll-like receptor 8 (Homo sapiens, UniProt Q9NR97); assay: as §1; type: cell-based
T2 sequence (Q9NR97 whole entry): T1 sequence (whole entry)

[3] = biological target: Toll-like receptor 4 (Homo sapiens) (UniProt O00206); assay: Inhibition of human TLR4 expressed in HEK-Blue cells assessed as inhibition of LPS-induced NF-kappaB activation at 20 uM measured after 24 hrs by quanti-blue based SEAP reporter gene assay; type: cell-based
How it was run: (§2)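 HEK-Blue SEAP format: 4 × 10⁴ cells/well in DMEM with ligand plus compound, 24 h at 37 °C. Supernatant mixed with QUANTI-Blue up to 1 h, then A620 read. Ligands: Pam3CSK4 100 ng/mL (TLR1/2), Pam2CSK4 100 ng/mL (TLR2/6), poly(I:C) 5 µg/mL (TLR3), LPS 20 ng/mL (TLR4), flagellin 50 ng/mL (TLR5), R848 1 µg/mL (TLR7), R848 2 µg/mL (TLR8), ODN2006 0.5 µM (TLR9). Mean ± s.d.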

[4] = biological target: Toll-like receptor 5 (Homo sapiens) (UniProt O60602); assay: Inhibition of human TLR5 expressed in HEK-Blue cells assessed as inhibition of flagellin-induced NF-kappaB activation at 20 uM measured after 24 hrs by quanti-blue based SEAP reporter gene assay; type: cell-based; how it was run: as §2
[5] = biological target: T1, Toll-like receptor 8 (Homo sapiens); assay: Inhibition of human TLR8 expressed in HEK-Blue cells assessed as inhibition of R848-induced TNFalpha mRNA level at 1 uM measured after 8 hrs by Trizol reagent based qRT-PCR analysis; type: cell-based
How it was run: (§3)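 RT-qPCR: HEK-Blue TLR8 cells seeded at 1 × 10⁶/well and grown 24 h, then switched to serum-free medium. Treated with R848 4 µg/mL ± compound 1 µM for 8 h. Total RNA extracted with TRIzol, reverse transcribed, TNF-α and IL-8 mRNA quantified. Three independent biological replicates, mean ± s.d.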

[6] = biological target: T1, Toll-like receptor 8 (Homo sapiens); assay: Inhibition of human TLR8 expressed in HEK-Blue cells assessed as inhibition of R848-induced IL-8 mRNA level at 1 uM measured after 8 hrs by Trizol reagent based qRT-PCR analysis; type: cell-based; how it was run: as §3
[7] = biological target: T1, Toll-like receptor 8 (Homo sapiens); assay: Inhibition of TLR8 in human monocytes assessed as reduction in R848-induced TRAF3 expression measured after 2 hrs by Western blot analysis; type: cell-based
How it was run: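 Monocyte cell lines, 2 × 10⁶/well, differentiated with PMA 100 ng/mL for 24 h. After washes, cells in unsupplemented RPMI received R848 1 µg/mL with varying compound concentrations for 2 h. Nuclear/cytoplasmic fractions extracted and resolved on 10% SDS-PAGE. Blots probed for p65, TRAF3 and p-IRAK4 (1:1000); lamin A/C (nuclear) and β-actin (cytoplasmic) as loading controls.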

[8] = biological target: T1, Toll-like receptor 8 (Homo sapiens); assay: Inhibition of TLR8 in human monocytes assessed as reduction in R848-induced IL1beta production measured after 24 hrs by ELISA; type: cell-based
How it was run: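 Human monocyte cell lines in RPMI 1640 with 10% FBS and 0.05 mM 2-mercaptoethanol, 1 × 10⁶/well, 24 h. After PBS washes, fresh RPMI added with R848 1 µg/mL and varying compound concentrations for 24 h. Supernatant TNF-α, IL-6 and IL-1β measured by ELISA.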

[9] = biological target: T1, Toll-like receptor 8 (Homo sapiens); assay: Inhibition of TLR8 in human PBMC assessed as reduction in R848-induced TNFalpha production measured after 24 hrs by ELISA
How it was run: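 PBMCs from healthy donors isolated by density gradient centrifugation and cultured at once at 3 × 10⁶ cells/mL in RPMI 1640. Cells received R848 and varying compound concentrations for 24 h. Supernatants spun 10 min at 4 °C, frozen at −80 °C, and TNF-α measured by ELISA.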

PBMC = assay: Cytotoxicity against rheumatoid arthritis patient-derived PBMC assessed as reduction in cell viability up to 80 uM measured after 24 hrs by CCK8 assay; type: cell-based; conditions: human
How it was run: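 CCK-8 viability: compounds incubated 24 h at 37 °C with HEK-Blue TLR8 cells (4 × 10⁴ cells/well) or PBMCs (3 × 10⁶ cells/mL). CCK-8 was added at 1:10 for up to 2 h, then absorbance read at 450 nm. Values normalized to untreated cells as 100% survival.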

[10] = biological target: T1, Toll-like receptor 8 (Homo sapiens); assay: Inhibition of TLR8 in rheumatoid arthritis patient-derived PBMC assessed as reduction in spontaneous TNFalpha production measured after 24 hrs by ELISA

Toll-like receptor 5 (Homo sapiens), sequence (O60602 whole entry): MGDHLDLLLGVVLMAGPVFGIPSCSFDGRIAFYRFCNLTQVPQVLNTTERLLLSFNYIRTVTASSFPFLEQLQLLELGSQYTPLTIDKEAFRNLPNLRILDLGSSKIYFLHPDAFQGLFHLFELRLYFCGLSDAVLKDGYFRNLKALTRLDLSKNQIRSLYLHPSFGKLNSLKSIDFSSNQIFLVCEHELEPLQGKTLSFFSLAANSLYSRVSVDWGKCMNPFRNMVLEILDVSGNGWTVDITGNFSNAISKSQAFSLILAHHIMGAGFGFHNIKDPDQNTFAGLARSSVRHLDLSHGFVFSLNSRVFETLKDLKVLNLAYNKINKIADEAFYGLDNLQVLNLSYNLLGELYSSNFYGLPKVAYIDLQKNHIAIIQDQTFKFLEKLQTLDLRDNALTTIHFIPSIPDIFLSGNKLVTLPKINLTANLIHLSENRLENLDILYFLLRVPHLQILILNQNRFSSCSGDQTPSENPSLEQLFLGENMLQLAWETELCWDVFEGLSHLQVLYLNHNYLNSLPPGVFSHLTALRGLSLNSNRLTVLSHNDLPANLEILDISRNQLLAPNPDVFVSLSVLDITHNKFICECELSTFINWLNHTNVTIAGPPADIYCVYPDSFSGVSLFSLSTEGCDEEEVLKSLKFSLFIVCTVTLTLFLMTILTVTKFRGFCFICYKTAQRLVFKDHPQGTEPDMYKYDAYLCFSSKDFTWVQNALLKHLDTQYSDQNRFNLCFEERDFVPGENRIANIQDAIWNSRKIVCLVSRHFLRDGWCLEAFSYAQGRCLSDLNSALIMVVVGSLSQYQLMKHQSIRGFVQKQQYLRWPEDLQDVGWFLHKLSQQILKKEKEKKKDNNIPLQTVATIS
Toll-like receptor 4 (Homo sapiens), sequence (O00206 whole entry): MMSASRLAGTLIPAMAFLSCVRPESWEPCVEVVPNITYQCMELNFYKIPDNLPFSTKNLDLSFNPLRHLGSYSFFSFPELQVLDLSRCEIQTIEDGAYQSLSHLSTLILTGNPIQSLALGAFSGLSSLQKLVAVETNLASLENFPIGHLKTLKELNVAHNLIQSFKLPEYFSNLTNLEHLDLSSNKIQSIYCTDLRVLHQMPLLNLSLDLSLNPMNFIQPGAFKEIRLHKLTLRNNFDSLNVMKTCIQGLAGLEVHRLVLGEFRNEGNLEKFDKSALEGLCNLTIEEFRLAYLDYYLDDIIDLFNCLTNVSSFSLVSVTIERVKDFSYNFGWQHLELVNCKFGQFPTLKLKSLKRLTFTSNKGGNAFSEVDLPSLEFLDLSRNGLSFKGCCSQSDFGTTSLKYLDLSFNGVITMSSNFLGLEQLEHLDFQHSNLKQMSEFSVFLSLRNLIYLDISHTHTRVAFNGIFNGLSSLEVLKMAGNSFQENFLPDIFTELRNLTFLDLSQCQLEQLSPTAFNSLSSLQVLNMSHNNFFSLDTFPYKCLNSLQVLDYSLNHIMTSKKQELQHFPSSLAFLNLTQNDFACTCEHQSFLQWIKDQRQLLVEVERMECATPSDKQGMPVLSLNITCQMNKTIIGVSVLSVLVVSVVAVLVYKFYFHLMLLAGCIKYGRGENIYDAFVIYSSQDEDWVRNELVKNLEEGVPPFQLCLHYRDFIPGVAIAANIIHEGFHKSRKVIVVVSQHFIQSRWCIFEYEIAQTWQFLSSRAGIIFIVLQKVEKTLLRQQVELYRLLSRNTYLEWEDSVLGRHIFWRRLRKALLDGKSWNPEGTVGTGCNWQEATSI

CSc1nnc(CCCO)n1-c1cc(C)c(C)c(C)c1
inhibition [1]: Active
inhibition [2]: Dose-dependent effect
IC50 (Toll-like receptor 8): 30 nM
inhibition [3]: inactive
inhibition [4]: inactive
inhibition [5]: Active
inhibition [6]: Active
inhibition [7]: Dose-dependent effect
inhibition [8]: Dose-dependent effect
inhibition [9]: Dose-dependent effect
Activity (PBMC): Non-Toxic
inhibition [10]: Dose-dependent effect
